In one test the target is T1, P2X purinoceptor 1 (Homo sapiens, UniProt P51575).
T1 sequence (P51575 whole entry): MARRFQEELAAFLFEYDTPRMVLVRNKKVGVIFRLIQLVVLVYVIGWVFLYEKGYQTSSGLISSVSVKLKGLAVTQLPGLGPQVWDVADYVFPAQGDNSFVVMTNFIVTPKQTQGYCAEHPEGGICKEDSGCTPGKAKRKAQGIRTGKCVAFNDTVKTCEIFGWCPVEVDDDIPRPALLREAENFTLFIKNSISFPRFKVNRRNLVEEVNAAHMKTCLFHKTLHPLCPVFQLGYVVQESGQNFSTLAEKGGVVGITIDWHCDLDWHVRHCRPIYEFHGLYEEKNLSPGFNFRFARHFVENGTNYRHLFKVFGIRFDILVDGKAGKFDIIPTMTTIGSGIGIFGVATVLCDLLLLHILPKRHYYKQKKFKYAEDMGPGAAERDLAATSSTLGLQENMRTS
Put plainly: Antagonist activity at human P2X1R transfected in human 1321N1 cells assessed as inhibition of ATP-induced calcium influx. In kind it is cell-based. The method, boiled down: (§1)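 1321N1 astrocytoma cells stably expressing human P2X1, P2X2, P2X3 or P2X4 receptor. Calcium influx was induced by ATP at the EC80 for each subtype. Results are given as IC50 (μM) or % inhibition at the indicated concentration.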

For test [1], the target named is T2, P2X purinoceptor 3 (Mus musculus, UniProt Q3UR32).
T2 sequence (Q3UR32 whole entry): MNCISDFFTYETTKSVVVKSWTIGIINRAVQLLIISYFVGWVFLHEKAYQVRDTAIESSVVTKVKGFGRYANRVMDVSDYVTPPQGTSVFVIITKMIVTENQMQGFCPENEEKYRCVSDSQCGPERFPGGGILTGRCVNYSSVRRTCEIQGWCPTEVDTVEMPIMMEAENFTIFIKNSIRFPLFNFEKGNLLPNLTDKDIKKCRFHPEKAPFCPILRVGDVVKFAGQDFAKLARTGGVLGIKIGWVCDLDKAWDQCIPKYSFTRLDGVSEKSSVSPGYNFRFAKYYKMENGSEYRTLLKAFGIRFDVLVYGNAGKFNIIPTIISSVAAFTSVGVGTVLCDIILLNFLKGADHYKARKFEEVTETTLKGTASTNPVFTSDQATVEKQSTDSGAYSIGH
Description: Antagonist activity at P2X3R in mouse TG sensory neurons assessed as inhibition of P2X3R agonist alpha,beta-meATP-induced current at -65 mV holding potential by whole cell voltage clamp method. In a few lines:
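Mouse trigeminal sensory neurons were recorded by whole-cell patch clamp. Test compound (0.001–10 μM) was applied before 10 μM α,β-meATP, and inhibition of the agonist-evoked P2X3 current was measured. IC50 was taken from concentration–inhibition curves. N = 5–6 cells.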

A further test deals with T3, P2X purinoceptor 2 (Homo sapiens, UniProt Q9UBL9).
T3 sequence (Q9UBL9 whole entry): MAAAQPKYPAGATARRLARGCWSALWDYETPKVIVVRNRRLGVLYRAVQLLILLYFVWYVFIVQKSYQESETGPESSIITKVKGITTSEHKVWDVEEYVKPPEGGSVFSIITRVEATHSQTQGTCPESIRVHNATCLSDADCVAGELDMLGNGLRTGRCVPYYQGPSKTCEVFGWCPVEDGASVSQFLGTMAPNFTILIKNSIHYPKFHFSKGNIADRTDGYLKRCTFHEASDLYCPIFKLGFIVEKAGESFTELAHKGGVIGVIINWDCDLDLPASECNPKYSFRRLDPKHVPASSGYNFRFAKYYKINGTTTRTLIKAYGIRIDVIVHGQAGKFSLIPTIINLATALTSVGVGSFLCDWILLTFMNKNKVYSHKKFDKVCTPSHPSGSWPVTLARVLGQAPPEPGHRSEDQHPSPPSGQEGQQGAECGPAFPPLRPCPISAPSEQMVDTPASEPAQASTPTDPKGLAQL
Put plainly: Antagonist activity at human P2X2R transfected in human 1321N1 cells assessed as inhibition of ATP-induced calcium influx. The format is cell-based. In a few lines:
as §1

Test [2] concerns the target T4, P2X purinoceptor 3 (Homo sapiens, UniProt P56373).
T4 sequence (P56373 whole entry): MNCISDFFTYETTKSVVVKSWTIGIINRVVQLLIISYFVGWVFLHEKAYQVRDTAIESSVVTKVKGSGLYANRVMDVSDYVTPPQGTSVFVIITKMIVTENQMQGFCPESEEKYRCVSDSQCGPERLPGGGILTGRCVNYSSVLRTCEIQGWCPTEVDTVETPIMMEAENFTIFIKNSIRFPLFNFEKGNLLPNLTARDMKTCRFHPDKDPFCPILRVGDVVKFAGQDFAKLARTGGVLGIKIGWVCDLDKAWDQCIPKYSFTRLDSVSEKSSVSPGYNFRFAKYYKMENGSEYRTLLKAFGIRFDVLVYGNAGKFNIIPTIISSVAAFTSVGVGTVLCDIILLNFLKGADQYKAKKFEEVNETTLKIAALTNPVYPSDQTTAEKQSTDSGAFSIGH
Description: Antagonist activity at human P2X3R transfected in human 1321N1 cells assessed as inhibition of ATP-induced calcium influx. The format is cell-based. The method, boiled down:
as §1

The next test addresses T5, P2X purinoceptor 7 (Homo sapiens, UniProt Q99572).
T5 sequence (Q99572 whole entry): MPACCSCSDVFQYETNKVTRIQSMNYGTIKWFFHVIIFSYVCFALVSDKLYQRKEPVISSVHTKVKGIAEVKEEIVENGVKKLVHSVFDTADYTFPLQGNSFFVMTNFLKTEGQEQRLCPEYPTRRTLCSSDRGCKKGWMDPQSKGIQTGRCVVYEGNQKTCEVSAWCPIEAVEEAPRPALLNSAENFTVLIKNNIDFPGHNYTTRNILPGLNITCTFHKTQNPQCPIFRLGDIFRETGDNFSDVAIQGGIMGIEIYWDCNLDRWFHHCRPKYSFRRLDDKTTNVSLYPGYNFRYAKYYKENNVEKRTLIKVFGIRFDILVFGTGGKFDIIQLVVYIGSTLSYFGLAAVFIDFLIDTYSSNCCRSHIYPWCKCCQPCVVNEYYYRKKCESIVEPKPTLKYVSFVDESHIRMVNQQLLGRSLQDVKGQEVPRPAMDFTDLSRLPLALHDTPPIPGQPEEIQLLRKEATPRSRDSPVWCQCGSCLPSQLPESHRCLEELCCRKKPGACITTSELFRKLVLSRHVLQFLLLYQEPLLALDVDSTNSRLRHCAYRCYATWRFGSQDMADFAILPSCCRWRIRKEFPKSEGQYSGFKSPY
Description: Antagonist activity at human P2X7R transfected in human 1321N1 cells assessed as inhibition of Bz-ATP-induced calcium influx. In kind it is cell-based.

For test [3], the target named is T6, P2X purinoceptor 7 (Homo sapiens) (UniProt Q99572).
T6 sequence (whole entry): T5 sequence (Q99572 whole entry)
Put plainly: Antagonist activity at human P2X7R transfected in human 1321N1 cells assessed as inhibition of Bz-ATP-induced calcium influx relative to control. The format is cell-based. Particulars: concentration not given here.

Test [4] has as its target T7, P2X purinoceptor 3 (Mus musculus) (UniProt Q3UR32).
T7 sequence (whole entry): T2 sequence (Q3UR32 whole entry)
Put plainly: Agonist activity at P2X3R in mouse TG sensory neurons assessed as induction of channel current at 10 uM at -65 mV holding potential by whole cell voltage clamp method relative to alpha,beta-meATP.

Calls of active or inactive are those of the source. No cut-off for these calls is given here. Bounds are passed on as bounds.

By IC50 is commonly meant the point on the concentration scale where inhibition reaches its midpoint. The term inhibition denotes the drop in the measured response relative to a control, in per cent. As to `Nc1ncnc2c1ncn2[C@@H]1O[C@H](COP(=O)(O)CP(=O)(O)OP(=O)(O)O)[C@H]2OC3(CCCCC3)O[C@H]21`, the IC50 on P2X purinoceptor 1 is over 100 µM; at P2X purinoceptor 3 [1] it was 0.127 µM; at P2X purinoceptor 2, over 100 µM; on P2X purinoceptor 3 [2], 17.5 µM; on P2X purinoceptor 7, over 100 µM. Moreover, in test [3], the inhibition is -1%. The outcome in test [4] was inactive.
With `CC1(C)O[C@@H]2[C@H](O1)[C@@H](COP(=O)(O)OP(=O)(O)OP(=O)(O)O)O[C@H]2n1cnc2c(N)ncnc21`, the IC50 is 41.1 µM at P2X purinoceptor 1; 0.024 µM on P2X purinoceptor 3 [1]; over 100 µM on P2X purinoceptor 2; 4.11 µM on P2X purinoceptor 3 [2]; over 100 µM on P2X purinoceptor 7. Also, the inhibition in test [3] came out at 5%. The outcome in test [4] was inactive.
For the compound `Nc1ncnc2c1ncn2[C@@H]1O[C@H](COP(=O)(O)OP(=O)(O)OP(=O)(O)O)[C@H]2OCO[C@H]21`, the IC50 at P2X purinoceptor 1 was over 100 µM; on P2X purinoceptor 3 [1], over 1 µM; on P2X purinoceptor 2, over 100 µM; at P2X purinoceptor 3 [2], over 100 µM; at P2X purinoceptor 7, over 100 µM. In addition, in test [3], the inhibition was 21%. The outcome in test [4] was inactive.

The values above are taken from ChEMBL document CHEMBL4433213, “Investigation on 2',3'-O-Substituted ATP Derivatives and Analogs as Novel P2X3 Receptor Antagonists” (ACS Med Chem Lett, 2019).
